The nature of series [1]: Comparative 14-day repeated-dose toxicity study with BAY964. Format: in vivo, male ICR mice. The note with it: for exposure multiple: reference not defined. The method, boiled down: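 Male ICR mice were dosed orally once daily for 14 days under GLP. Prodrug arm: 30, 100 or 300 mg/kg in 0.1% kolliphor EL (vehicle n=6; dose groups 6 main + 3 TK). Comparator arm: 30-1000 mg/kg, with 30 mg/kg given only as single-dose TK. Endpoints were clinical signs, body weight, food/water intake, haematology, serum chemistry, organ weights and H&E histopathology. TK was sampled on days 1 and 14.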

The target in series [2] is hERG channel (Homo sapiens, UniProt Q12809). The series is described as follows: hERG channel inhibition, in vitro. It is filed as biochemical. Conditions: read-out: hERG IC50.
Sequence of hERG channel (Q12809 whole entry): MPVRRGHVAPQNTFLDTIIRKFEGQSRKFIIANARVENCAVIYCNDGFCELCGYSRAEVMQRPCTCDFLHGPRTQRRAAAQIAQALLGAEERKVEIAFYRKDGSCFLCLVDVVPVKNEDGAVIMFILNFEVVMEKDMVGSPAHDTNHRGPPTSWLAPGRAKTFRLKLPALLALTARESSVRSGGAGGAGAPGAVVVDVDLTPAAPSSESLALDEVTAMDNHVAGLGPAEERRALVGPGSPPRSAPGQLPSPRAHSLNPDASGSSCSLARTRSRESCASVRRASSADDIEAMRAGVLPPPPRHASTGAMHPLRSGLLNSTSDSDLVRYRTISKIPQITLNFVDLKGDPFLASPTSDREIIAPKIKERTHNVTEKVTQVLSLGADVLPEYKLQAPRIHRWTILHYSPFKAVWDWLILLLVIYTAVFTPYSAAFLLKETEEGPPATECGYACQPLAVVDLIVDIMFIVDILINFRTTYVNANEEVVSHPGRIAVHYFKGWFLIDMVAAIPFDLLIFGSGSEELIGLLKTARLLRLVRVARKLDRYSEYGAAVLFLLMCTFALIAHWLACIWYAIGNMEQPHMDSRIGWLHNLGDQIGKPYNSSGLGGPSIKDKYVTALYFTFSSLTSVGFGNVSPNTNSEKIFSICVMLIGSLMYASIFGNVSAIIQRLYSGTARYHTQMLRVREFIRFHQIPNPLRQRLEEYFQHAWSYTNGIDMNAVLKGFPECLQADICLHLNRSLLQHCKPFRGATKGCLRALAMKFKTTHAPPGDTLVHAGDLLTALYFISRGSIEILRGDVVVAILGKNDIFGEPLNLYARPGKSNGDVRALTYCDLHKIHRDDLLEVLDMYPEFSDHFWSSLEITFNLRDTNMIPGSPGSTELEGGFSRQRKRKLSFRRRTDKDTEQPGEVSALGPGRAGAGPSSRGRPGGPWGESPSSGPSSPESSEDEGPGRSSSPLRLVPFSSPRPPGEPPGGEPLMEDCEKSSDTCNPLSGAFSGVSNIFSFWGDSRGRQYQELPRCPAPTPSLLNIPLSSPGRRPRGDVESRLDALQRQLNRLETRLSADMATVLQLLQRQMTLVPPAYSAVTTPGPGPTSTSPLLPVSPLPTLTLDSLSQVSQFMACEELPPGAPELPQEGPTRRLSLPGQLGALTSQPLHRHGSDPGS

These results are taken from paper PMC12782866 (Biomolecules & Therapeutics, 2025).

The IC50 is the point on the concentration scale where inhibition reaches its midpoint.

SMILES strings stand for the structures. Entries after “also recorded” stand apart in the source; their conditions may differ. Where only a bound is given, the exact number is not on record here.

On to `C[C@@H](CO)NC(=O)c1cc(-c2ccc(Cl)cc2)nn(-c2cnn(C)c2)c1=O` [BAY964], for which the toxicological findings result was “MCHC ↓, TG ↓, liver, spleen” in series [1] (100 mg/kg, 14 days); “liver, spleen; hematological changes” in series [1] (300 mg/kg, 14 days); “gastrointestinal, liver, spleen, kidney lesions” in series [1] (1000 mg/kg, 14 days). In addition, the exposure multiple is recorded as 1.9 × in series [1] (100 mg/kg), 3.6 × in series [1] (300 mg/kg) and 7.0 × in series [1] (1000 mg/kg). Besides, the Target organ entry in series [1] (100-1000 mg/kg, 14 days) is “liver, spleen, gastrointestinal tract, and kidney; also recorded: Liver, spleen, GI tract, kidney”. The IC50 in series [2] is over 10 µM.
